Test results: ChEMBL document CHEMBL1138079 (J Med Chem, 2006)
pIC50: −log10 of the molar value.

Experiments:
[1] = (§1) Half life in phosphate buffer at pH 7 at 37 degC assessed as reduction by Escherichia coli nitroreductase by NR assay; type: ADME; conditions: buffer
Procedure, shortened: (§2)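 Substrate at 0.2 mM with 1 mM NADH in 10 mM sodium phosphate buffer, pH 7.0, at 37 °C. Reaction started by adding 1.8 µg E. coli nitroreductase; 2 mM cysteine added for one compound. Aliquots taken at intervals, quenched with acetonitrile, frozen, then analysed by HPLC. Half-life calculated from substrate disappearance.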

V79 [2] = assay: Antiproliferative activity against NTR expressing chinese hamster V79 cells after 72 hrs; type: functional, cell-based, Cricetulus griseus
Procedure, shortened: (§3)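 V79 Chinese hamster fibroblasts: NTR⁺ cells stably transfected with a bicistronic NTR/puromycin-resistance vector and kept under puromycin selection; vector-only NTR⁻ controls. Seeded 1000 cells/well, recovered 24 h, then exposed to serially diluted drug for 3 days at 37 °C, initially up to 100 µM. SRB stain read at 570 nm. IC50 interpolated; ratio is NTR⁻/NTR⁺ IC50.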

V79 [3] = assay: Ratio for antiproliferative activity against NTR- V79 cells to NTR+ V79 cells after 72 hrs; type: functional, Cricetulus griseus; procedure, shortened: as §3
V79 [4] = assay: Antiproliferative activity against chinese hamster V79 cells after 72 hrs; type: functional, cell-based, Cricetulus griseus; procedure, shortened: as §3
nitroreductase = assay: as §1; type: ADME; conditions: Escherichia coli, Escherichia coli nitroreductase in phosphate buffer; procedure, shortened: as §2
SK-OV-3 [5] = assay: Antiproliferative activity against NTR expressing human SKOV3 cells after 18 hrs; type: functional, cell-based
Procedure, shortened: (§4)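 SKOV3 ovarian carcinoma cells stably transduced with a retroviral NTR vector and selected with 1 mg/mL G418, compared with parental SKOV3. Plated at 20 000 cells/well and allowed to adhere 24 h. Prodrug range given for 18 h, then replaced with drug-free medium. MTT survival read 2 days later. Ratio is NTR⁻/NTR⁺ IC50.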

SK-OV-3 [6] = assay: Ratio for antiproliferative activity against NTR- SKOV3 cells to NTR+ SKOV3 cells after 18 hrs; type: functional, Homo sapiens; procedure, shortened: as §4
SK-OV-3 [7] = assay: Antiproliferative activity against NTR expressing human SKOV3 cells […] after 18 hrs; type: functional, cell-based
SK-OV-3 [8] = assay: Ratio for antiproliferative activity against NTR- SKOV3 cells to NTR+ SKOV3 cells infected with 100 pfu/cell retrovirus after 18 hrs; type: functional, Homo sapiens
SK-OV-3 [9] = assay: Antiproliferative activity against human SKOV3 cells after 18 hrs; type: functional, cell-based; procedure, shortened: as §4
V79 [10] = assay: Antiproliferative activity against NTR expressing chinese hamster V79 cells after 1 hr; type: functional, cell-based, Cricetulus griseus
Procedure, shortened: (§5)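 Same stable NTR⁺ and vector-only NTR⁻ V79 pair, seeded 1000 cells/well and recovered 24 h. Cells exposed to drug for 1 h only, initially up to 100 µM, then given drug-free medium. SRB viability was read 3 days after drug addition. IC50 is the concentration giving 50% of control cell number; ratio is NTR⁻/NTR⁺.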

SK-OV-3 [11] = assay: Ratio for antiproliferative activity against NTR- SKOV3 cells to NTR+ SKOV3 cells infected with 10 pfu/cell retrovirus after 18 hrs; type: functional, Homo sapiens
SK-OV-3 [12] = assay: Antiproliferative activity against human SKOV3 cells infected with 10 pfu/cell retrovirus after 18 hrs; type: functional, cell-based; conditions: SK-OV-3, 18 h
SK-OV-3 [13] = assay: Antiproliferative activity against human SKOV3 cells infected with 100 pfu/cell retrovirus after 18 hrs; type: functional, cell-based
V79 [14] = assay: Antiproliferative activity against chinese hamster V79 cells after 1 hr; type: functional, cell-based; conditions: Cricetulus griseus, V79, 1 h; procedure, shortened: as §5
V79 [15] = assay: Ratio for antiproliferative activity against NTR- V79 cells to NTR+ V79 cells after 1 hr; type: functional, cell-based, Cricetulus griseus; procedure, shortened: as §5

## O=[N+]([O-])c1ccc(C2CCNP(=O)(N(CCCl)CCCl)N2)cc1 (racemic; trans)
[1]
  T1/2: 4.2 min
V79 [2]; v79
  pIC50: 4.32
V79 [3]
  Ratio: >2.1
V79 [4]; v79
  pIC50: < 4.00

## O=P1(N(CCCl)CCCl)NC(OO)CCO1 (stereo not given) [PERFOSFAMIDE]
V79 [2]; Cricetulus griseus, V79, 72 h
  pIC50: 5.57
V79 [3]
  Ratio: 1.1
V79 [4]; Cricetulus griseus, V79, 72 h
  pIC50: 5.51

## O=[N+]([O-])c1ccc(C2CCNP(=O)(N(CCCl)CCCl)N2)cc1 (racemic; cis)
nitroreductase
  half-life: 6.4 min
V79 [2]; v79
  pIC50: 5.34
V79 [3]
  Ratio: 12
V79 [4]; Cricetulus griseus, V79, 72 h
  pIC50: 4.25

## O=[N+]([O-])c1ccc(C2CCOP(=O)(N(CCCl)CCCl)N2)cc1 (racemic; cis)
SK-OV-3 [5]; sk-ov-3
  pIC50: 3.28
SK-OV-3 [6]
  Ratio: >1.9
SK-OV-3 [7]; sk-ov-3
  pIC50: 3.28
[1]
  T1/2: 11.9 min
V79 [2]; v79
  pIC50: 4.34
V79 [3]
  Ratio: >2.2
SK-OV-3 [8]
  Ratio: >1.9

## NC(=O)c1cc(N2CC2)c([N+](=O)[O-])cc1[N+](=O)[O-] [TRETAZICAR]
SK-OV-3 [9]; Homo sapiens, SK-OV-3, 18 h
  pIC50: < 3.10
V79 [10]; Cricetulus griseus, V79, 1 h
  pIC50: 6.51
SK-OV-3 [5]; Homo sapiens, SK-OV-3, 18 h
  pIC50: 5.70
SK-OV-3 [6]
  Ratio: >400
SK-OV-3 [11]
  Ratio: 12
nitroreductase
  half-life: 5 min
V79 [2]; Cricetulus griseus, V79, 72 h
  pIC50: 7.44
SK-OV-3 [12]
  pIC50: 3.20
V79 [3]
  Ratio: 7100
V79 [4]; Cricetulus griseus, V79, 72 h
  pIC50: 3.60
SK-OV-3 [8]
  Ratio: >210
SK-OV-3 [13]; Homo sapiens, SK-OV-3, 18 h
  pIC50: < 3.00
V79 [14]
  pIC50: < 4.00
V79 [15]
  Ratio: >320

## O=[N+]([O-])c1ccc(C2CCNP(=O)(N(CCCl)CCCl)O2)cc1 (racemic; cis)
SK-OV-3 [9]; sk-ov-3
  pIC50: < 3.03
V79 [10]; v79
  pIC50: 6.47
SK-OV-3 [6]
  Ratio: >440
SK-OV-3 [7]; sk-ov-3
  pIC50: 5.33
[1]
  T1/2: 5.2 min
V79 [2]; v79
  pIC50: 7.54
V79 [3]
  Ratio: 29000
V79 [4]; v79
  pIC50: 3.08
SK-OV-3 [8]
  Ratio: 150
SK-OV-3 [13]; sk-ov-3
  pIC50: 3.17
V79 [15]
  Ratio: >290

## O=[N+]([O-])c1ccc(C2CCOP(=O)(N(CCCl)CCCl)N2)cc1 (racemic; trans)
SK-OV-3 [9]; Homo sapiens, SK-OV-3, 18 h
  pIC50: < 3.00
SK-OV-3 [5]; sk-ov-3
  pIC50: 3.68
SK-OV-3 [6]
  Ratio: >4.8
SK-OV-3 [7]; sk-ov-3
  pIC50: 3.66
[1]
  T1/2: 2.9 min
V79 [2]; Cricetulus griseus, V79, 72 h
  pIC50: 4.29
V79 [3]
  Ratio: >1.9
V79 [4]; Cricetulus griseus, V79, 72 h
  pIC50: < 4.00
SK-OV-3 [8]
  Ratio: >4.5
SK-OV-3 [13]; Homo sapiens, SK-OV-3, 18 h
  pIC50: < 3.00

## NP(=O)(OCc1ccc([N+](=O)[O-])cc1)N(CCCl)CCCl (racemic)
SK-OV-3 [9]; Homo sapiens, SK-OV-3, 18 h
  pIC50: < 3.05
V79 [10]; Cricetulus griseus, V79, 1 h
  pIC50: 8.00
SK-OV-3 [5]; Homo sapiens, SK-OV-3, 18 h
  pIC50: 6.80
SK-OV-3 [6]
  Ratio: >5600
SK-OV-3 [11]
  Ratio: >160
nitroreductase
  half-life: 2.3 min
V79 [2]; Cricetulus griseus, V79, 72 h
  pIC50: 9.40
SK-OV-3 [12]
  pIC50: < 3.00
V79 [3]
  Ratio: 170000
V79 [4]; Cricetulus griseus, V79, 72 h
  pIC50: 4.17
SK-OV-3 [8]
  Ratio: >830
SK-OV-3 [13]; Homo sapiens, SK-OV-3, 18 h
  pIC50: < 3.00
V79 [14]
  pIC50: < 4.00
V79 [15]
  Ratio: >10000

## O=[N+]([O-])c1ccc(C2CCNP(=O)(N(CCCl)CCCl)O2)cc1 (racemic; trans)
SK-OV-3 [9]; Homo sapiens, SK-OV-3, 18 h
  pIC50: 3.24
V79 [10]; Cricetulus griseus, V79, 1 h
  pIC50: 6.77
SK-OV-3 [5]; Homo sapiens, SK-OV-3, 18 h
  pIC50: 5.68
SK-OV-3 [6]
  Ratio: 270
SK-OV-3 [7]; Homo sapiens, SK-OV-3, 18 h
  pIC50: 5.30
nitroreductase
  half-life: 3.9 min
V79 [2]; Cricetulus griseus, V79, 72 h
  pIC50: 7.57
V79 [3]
  Ratio: 23000
V79 [4]; Cricetulus griseus, V79, 72 h
  pIC50: 3.22
SK-OV-3 [8]
  Ratio: >200
SK-OV-3 [13]; Homo sapiens, SK-OV-3, 18 h
  pIC50: < 3.00
V79 [14]
  pIC50: < 4.00
V79 [15]
  Ratio: >590
